Measured values published in ChEMBL document CHEMBL3872287, “Novel 2-Substituted 7-Azaindole and 7-Azaindazole Analogues as Potential Antiviral Agents for the Treatment of Influenza” (ACS Med Chem Lett, 2017).

What was measured:
[1] = Antiviral activity against Influenza A virus (A/Puerto Rico/8/34(H1N1)) infected in MDCK cells assessed as decrease in negative strand HA RNA levels after 20 hrs by bDNA hybridization method; format: functional, Influenza A virus (A/Puerto Rico/8/1934(H1N1))
Summary of the method: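 Viral RNA in infected cells quantified by branched DNA assay. EC90 is the test-compound concentration giving viral RNA levels equal to 10% of control wells.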

[2] = Oral bioavailability in rat at 3 mg/kg; format: ADME, organism-based; details: in vivo
aldehyde oxidase [3] = molecular target: T1, aldehyde oxidase (Homo sapiens, UniProt Q06278); experiment: Drug metabolism in human liver cytosol assessed as aldehyde oxidase-mediated metabolism by measuring amount of parent compound remaining measured over 4 hrs in presence of aldehyde oxidase inhibitor raloxifene by MS/MS analysis; format: ADME; details: read-out: Stability
T1 sequence (Q06278 whole entry): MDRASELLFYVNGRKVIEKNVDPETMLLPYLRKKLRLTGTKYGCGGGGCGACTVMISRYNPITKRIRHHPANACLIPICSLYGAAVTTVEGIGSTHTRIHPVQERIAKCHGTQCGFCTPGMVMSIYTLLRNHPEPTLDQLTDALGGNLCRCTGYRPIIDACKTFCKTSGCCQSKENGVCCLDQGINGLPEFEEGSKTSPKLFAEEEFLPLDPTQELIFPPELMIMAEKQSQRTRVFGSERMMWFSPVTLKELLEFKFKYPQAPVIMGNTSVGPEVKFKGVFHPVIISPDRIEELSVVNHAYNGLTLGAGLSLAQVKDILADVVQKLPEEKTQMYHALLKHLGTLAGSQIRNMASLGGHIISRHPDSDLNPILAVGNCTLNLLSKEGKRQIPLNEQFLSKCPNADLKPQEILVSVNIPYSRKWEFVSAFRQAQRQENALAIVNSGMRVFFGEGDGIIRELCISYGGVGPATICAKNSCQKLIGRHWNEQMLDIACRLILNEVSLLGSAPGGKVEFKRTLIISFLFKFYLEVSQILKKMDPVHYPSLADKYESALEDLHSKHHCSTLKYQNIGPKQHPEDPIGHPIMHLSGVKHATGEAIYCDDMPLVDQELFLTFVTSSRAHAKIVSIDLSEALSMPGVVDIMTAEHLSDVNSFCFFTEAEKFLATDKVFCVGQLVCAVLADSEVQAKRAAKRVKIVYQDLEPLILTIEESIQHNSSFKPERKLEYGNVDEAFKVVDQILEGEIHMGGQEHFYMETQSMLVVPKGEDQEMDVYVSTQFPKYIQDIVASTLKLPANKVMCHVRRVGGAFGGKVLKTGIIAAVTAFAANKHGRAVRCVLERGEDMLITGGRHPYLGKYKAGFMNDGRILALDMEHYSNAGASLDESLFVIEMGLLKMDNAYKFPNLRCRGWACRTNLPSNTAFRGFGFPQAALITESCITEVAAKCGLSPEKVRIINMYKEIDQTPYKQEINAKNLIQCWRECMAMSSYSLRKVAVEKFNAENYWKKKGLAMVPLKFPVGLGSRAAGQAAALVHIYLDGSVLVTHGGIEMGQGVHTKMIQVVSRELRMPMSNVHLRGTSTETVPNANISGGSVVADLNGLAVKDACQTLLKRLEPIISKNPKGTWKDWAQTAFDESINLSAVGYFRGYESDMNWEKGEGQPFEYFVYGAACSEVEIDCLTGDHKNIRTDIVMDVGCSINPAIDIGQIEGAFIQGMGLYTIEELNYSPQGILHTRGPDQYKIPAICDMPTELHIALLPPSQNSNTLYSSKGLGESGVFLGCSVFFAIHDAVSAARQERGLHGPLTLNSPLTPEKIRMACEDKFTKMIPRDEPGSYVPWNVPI
Summary of the method: (§1)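 Test compounds were incubated in triplicate at 1 µM in human liver cytosol (1 mg/mL protein) at 37 °C for 4 hours, with or without the aldehyde oxidase inhibitor raloxifene.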

[4] = Volume of distribution in steady state in rat at 1 mg/kg, iv; format: ADME, organism-based; details: in vivo, read-out: Vdss
[5] = Half life in rat at 1 mg/kg, iv; format: ADME, organism-based; details: in vivo
aldehyde oxidase [6] = molecular target: T1, aldehyde oxidase; experiment: Drug metabolism in human liver cytosol assessed as aldehyde oxidase-mediated metabolism by measuring amount of parent compound remaining measured over 4 hrs in absence of aldehyde oxidase inhibitor raloxifene by MS/MS analysis; format: ADME; details: read-out: Stability; summary of the method: as §1
[7] = Clearance in rat at 1 mg/kg, iv; format: ADME, organism-based; details: in vivo
[8] = AUC (0 to infinity) in rat at 3 mg/kg, po; format: ADME, organism-based; set-up: dose 3 mg/kg, time infinity, route oral; details: in vivo
[9] = AUC in mouse at 30 mg/kg, po; format: ADME, organism-based; details: in vivo
[10] = Cmax in mouse at 30 mg/kg, po; format: ADME, organism-based; set-up: dose 30 mg/kg, route oral; details: in vivo
[11] = Cmax in rat at 3 mg/kg, po; format: ADME, organism-based; set-up: dose 3 mg/kg, route oral; details: in vivo

| SMILES | EC90 ([1]; Influenza A virus, MDCK, 20 h) | remaining at 4 h (aldehyde oxidase [3]) | remaining at 4 h (aldehyde oxidase [6]) | further results |
| --- | --- | --- | --- | --- |
| O=C(O)[C@H]1C2CCC(CC2)[C@@H]1Nc1nc(-c2n[nH]c3ncc(F)cc23)ncc1F | 3 nM | – | – | – |
| O=C(N[C@@H]1CCC[C@H](Nc2nc(-c3c(CO)[nH]c4ncc(F)cc34)ncc2F)C1)N1CCCC1 | 28 nM | 96% | 100% | bioavailability [2]: 100%; Vd [4]: 0.6 L/kg; half-life [5]: 2.3 h; clearance [7]: 6.2 mL/min/kg; AUC(0-inf) [8]: 9700 ng·h/mL; AUC [9]: 101000 ng·h/mL; Cmax [10]: 37700 ng/mL; Cmax [11]: 2800 ng/mL |
| O=C(N[C@@H]1CCC[C@H](Nc2nc(-c3n[nH]c4ncc(F)cc34)ncc2F)C1)N1CCOCC1 | 14 nM | – | – | – |
| O=C(N[C@@H]1CCC[C@H](Nc2nc(-c3c(C4CC4)[nH]c4ncc(F)cc34)ncc2F)C1)N1CCCC1 | > 3300 nM | – | – | – |
| O=C(N[C@@H]1CCC[C@H](Nc2nc(-c3n[nH]c4ncc(F)cc34)ncc2F)C1)c1ccsc1 | 1 nM | 107% | 0% | – |
| CC(O)c1[nH]c2ncc(F)cc2c1-c1ncc(F)c(N[C@H]2CCC[C@@H](NC(=O)N3CCCC3)C2)n1 (stereo in doubt; 21b) | – | 99% | 99% | EC90 [1]: 460 nM |
| O=C(N[C@@H]1CCC[C@H](Nc2nc(-c3c(CO)[nH]c4ncc(F)cc34)ncc2F)C1)N1CC[C@@H](F)C1 | 10 nM | 114% | 105% | – |
| O=C(N[C@@H]1CCC[C@H](Nc2nc(-c3c(/C=N/O)[nH]c4ncc(F)cc34)ncc2F)C1)N1CCCC1 | 91 nM | – | – | – |
| O=C(O)c1[nH]c2ncc(F)cc2c1-c1ncc(F)c(N[C@H]2CCC[C@@H](NC(=O)N3CCCC3)C2)n1 | 2200 nM | – | – | – |
| CC(O)c1[nH]c2ncc(F)cc2c1-c1ncc(F)c(N[C@H]2CCC[C@@H](NC(=O)N3CCCC3)C2)n1 (stereo in doubt; 21a) | – | – | – | EC90 [1]: 27 nM |
| O=C(N[C@@H]1CCC[C@H](Nc2nc(-c3c[nH]c4ncc(F)cc34)ncc2F)C1)N1CCCC1 | 1 nM | 99% | 4% | bioavailability [2]: 82%; Vd [4]: 0.3 L/kg; half-life [5]: 3.2 h; clearance [7]: 1.2 mL/min/kg; AUC(0-inf) [8]: 30300 ng·h/mL; AUC [9]: 336000 ng·h/mL; Cmax [10]: 61100 ng/mL; Cmax [11]: 2600 ng/mL |
| O=C(N[C@@H]1CCC[C@H](Nc2nc(-c3n[nH]c4ncc(F)cc34)ncc2F)C1)N1CC[C@@H](F)C1 | 1 nM | 98% | 0.6% | – |
| Cn1cnc(C(=O)N[C@@H]2CCC[C@H](Nc3nc(-c4n[nH]c5ncc(F)cc45)ncc3F)C2)c1 | 15 nM | 103% | 40% | – |
| Cc1[nH]c2ncc(F)cc2c1-c1ncc(F)c(N[C@H]2CCC[C@@H](NC(=O)N3CCCC3)C2)n1 | 280 nM | 103% | 103% | – |
| O=C(N[C@@H]1CCC[C@H](Nc2nc(-c3c[nH]c4ncc(F)cc34)ncc2F)C1)N1CCOCC1 | – | 103% | 7% | – |
| O=C(N[C@@H]1CCC[C@H](Nc2nc(-c3n[nH]c4ncc(F)cc34)ncc2F)C1)N1CCCC1 | 2 nM | 101% | 1% | bioavailability [2]: 15.3%; Vd [4]: 0.4 L/kg; half-life [5]: 1.5 h; clearance [7]: 7.7 mL/min/kg; AUC(0-inf) [8]: 1200 ng·h/mL; AUC [9]: 44500 ng·h/mL; Cmax [10]: 32100 ng/mL; Cmax [11]: 200 ng/mL |
